Results as given in ChEMBL document CHEMBL1221409, “Antioxidant and anti-inflammatory phenylpropanoid derivatives from Calamus quiquesetinervius” (J Nat Prod, 2010).

Experiments:
[1] = Cytotoxicity against LPS-stimulated mouse RAW264.7 cells assessed as cell viability upto 100 uM by MTS assay; format: cell-based; conditions: LPS-stimulated RAW264.7 cells, read-out: Activity
How it was run: (§1)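 RAW 264.7 cells were incubated 24 h with the agent at various concentrations up to 100 µM, with or without LPS in the medium. Cell viability was read by MTS assay.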

[2] = Antioxidant activity assessed as hydroxyl radical scavenging activity by chemiluminescence analysis; format: functional
How it was run: (§2)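 Radical scavenging was tested with Trolox and quercetin as positive controls. Values are from three replicates, reported as means ± SD and expressed as IC50.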

[3] = Antioxidant activity assessed as superoxide radical scavenging activity by chemiluminescence analysis; format: functional
How it was run: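 Superoxide (·O2−) scavenging was tested with Trolox and quercetin as positive controls. Values are from three replicates, reported as means ± SD.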

RAW264.7 = assay: Antiinflammatory activity against LPS-stimulated mouse RAW264.7 cells assessed as inhibition of NO production after 24 hrs; format: functional, cell-based; conditions: RAW264.7, 24 h
How it was run: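 RAW 264.7 macrophages were stimulated with LPS in the presence of the test agent for 24 h. Inhibition of NO production was expressed as IC50, with quercetin as the reference.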

[4] = Cytotoxicity against mouse RAW264.7 cells assessed as cell viability upto 100 uM by MTS assay; format: cell-based; conditions: read-out: Activity; how it was run: as §1
[5] = system: Radical scavenging activity; assay: Antioxidant activity assessed as DPPH radical scavenging activity after 30 mins by ELISA reader; format: functional; how it was run: as §2

| Compound | IC50 [2] [µM] | IC50 [3] [µM] | IC50 (RAW264.7) [µM] | IC50 [5] [µM] | viability [1] [%] | viability [4] [%] |
| --- | --- | --- | --- | --- | --- | --- |
| Cc1c(C)c2c(c(C)c1O)CCC(C)(C(=O)O)O2 (configuration not stated) [TROLOX] | 4.31 | 25.3 | – | 32.9 | – | – |
| CCO[C@H](c1ccc(O)c(OC)c1)[C@H](COC(=O)c1ccc(O)cc1)Oc1ccc(/C=C/COC(=O)c2ccc(O)cc2)cc1OC (relative stereo) [QUIQUESETINERVIUSIN C] | 16.6 | > 200 | 95.7 | > 100 | > 90 | > 90 |
| COc1cc(/C=C/C(=O)OC[C@H]2O[C@@](CO)(O[C@H]3O[C@H](COC(C)=O)[C@@H](OC(=O)/C=C/c4ccc(O)c(OC)c4)[C@H](O)[C@H]3O)[C@@H](OC(=O)/C=C/c3ccc(O)c(OC)c3)[C@@H]2O)ccc1O | 7.4 | > 200 | 60.3 | 99.6 | > 90 | > 90 |
| COc1cc(C2Oc3c(OC)cc(/C=C/C=O)cc3C2COC(=O)c2ccc(O)cc2)ccc1O (configuration not stated) | 19.1 | > 200 | 69 | > 100 | > 90 | > 90 |
| O=c1c(O)c(-c2ccc(O)c(O)c2)oc2cc(O)cc(O)c12 [QUERCETIN] | – | – | 34.5 | – | – | – |
| COc1cc([C@H](O)[C@H](CO)Oc2c(OC)cc(-c3cc(=O)c4c(O)cc(O)cc4o3)cc2OC)ccc1O [SALCOLIN B] | 13.3 | > 200 | 29.5 | > 100 | > 90 | > 90 |

More lines, in order of falling IC50 [2], values ahead:

| IC50 [2] [µM] | IC50 [3] [µM] | IC50 (RAW264.7) [µM] | IC50 [5] [µM] | Compound | viability [1] [%] | viability [4] [%] |
| --- | --- | --- | --- | --- | --- | --- |
| 25.7 | > 200 | 223 | – | COc1cc([C@H]2Oc3c(OC)cc(/C=C/COC(=O)c4ccc(O)cc4)cc3[C@@H]2COC(=O)c2ccc(O)cc2)cc(OC)c1O [QUIQUESETINERVIUSIN B] | > 90 | > 90 |
| 23.7 | > 200 | 23.4 | – | COc1cc([C@H]2Oc3c(OC)cc(/C=C/COC(=O)c4ccc(O)cc4)cc3[C@@H]2COC(=O)c2ccc(O)cc2)ccc1O [QUIQUESETINERVIUSIN A] | > 90 | > 90 |
| 8.4 | > 200 | 9.5 | 64.4 | COc1cc(/C=C/C(=O)OC[C@H]2O[C@@](CO)(O[C@H]3O[C@H](COC(C)=O)[C@@H](OC(=O)/C=C/c4ccc(O)cc4)[C@H](O)[C@H]3O)[C@@H](OC(=O)/C=C/c3ccc(O)c(OC)c3)[C@@H]2O)ccc1O | > 90 | > 90 |
| 6.8 | > 200 | 78.1 | 62.5 | COc1cc(/C=C/C(=O)OC[C@H]2O[C@@](CO)(O[C@H]3O[C@H](CO)[C@@H](OC(=O)/C=C/c4ccc(O)c(OC)c4)[C@H](O)[C@H]3O)[C@@H](OC(=O)/C=C/c3ccc(O)c(OC)c3)[C@@H]2O)ccc1O | > 90 | > 90 |
| 5.5 | > 200 | 9.2 | 68.4 | COc1cc(/C=C/C(=O)OC[C@H]2O[C@@](CO)(O[C@H]3O[C@H](CO)[C@@H](OC(=O)/C=C/c4ccc(O)cc4)[C@H](O)[C@H]3OC(C)=O)[C@@H](OC(=O)/C=C/c3ccc(O)c(OC)c3)[C@@H]2O)ccc1O | > 90 | > 90 |
| 3.6 | 184 | 42.1 | 69.1 | COc1cc(/C=C/C(=O)OC[C@H]2O[C@@](CO)(O[C@H]3O[C@H](CO)[C@@H](OC(=O)/C=C/c4ccc(O)c(OC)c4)[C@H](O)[C@H]3OC(C)=O)[C@@H](OC(=O)/C=C/c3ccc(O)c(OC)c3)[C@@H]2O)ccc1O | > 90 | > 90 |
